Sampled rows, rich in hits. Any-hit rate of the full collection: about 1.7%.
PglD inh – PglD (C. jejuni) enzyme inhibition. purified PglD enzyme, DTNB colorimetric CoA detection. inhibition, % at 12.5 µM. 0.098% of 360,000 active. AID 602405; in the data active = inhibition above about 16%, passing the limit was not always enough
Rtt109 Vps75 – blocks Candida albicans Rtt109/Vps75 acetyltransferase activity. Q5AAJ8. purified Rtt109/Vps75, ThioGlo CoA-SH fluorescence, 4 h. inhibition, % at 34.9 µM. 0.16% of 330,000 active. AID 540336;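 active = inhibition of at least 50% in every replicate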
Target sequence (Q5AAJ8 whole entry, looked up): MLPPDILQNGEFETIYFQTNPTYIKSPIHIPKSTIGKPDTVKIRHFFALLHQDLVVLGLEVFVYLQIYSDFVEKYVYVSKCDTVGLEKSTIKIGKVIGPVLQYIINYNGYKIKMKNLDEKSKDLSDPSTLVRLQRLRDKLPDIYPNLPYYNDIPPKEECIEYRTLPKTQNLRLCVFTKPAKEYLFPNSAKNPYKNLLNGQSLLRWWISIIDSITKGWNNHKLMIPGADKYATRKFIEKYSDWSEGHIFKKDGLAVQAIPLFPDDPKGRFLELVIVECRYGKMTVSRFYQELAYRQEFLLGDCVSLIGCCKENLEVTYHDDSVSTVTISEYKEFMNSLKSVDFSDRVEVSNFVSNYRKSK
PfHsp90 yeast 2 – reduces growth (ATP signal) of yeast expressing P. falciparum Hsp90; S. cerevisiae expressing PfHsp90, BacTiter-Glo ATP, 48 h; yeast lacking PDR1 and PDR3 efflux regulators; inhibition, % at 9.4 µM; 0.32% of 310,000 active;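 active = every replicate shows inhibition above about 80%, whatever the replicate mean, limit read from the data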;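 also: 0% = DMSO neutral controls and 100% = 20 µM radicicol positive controls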
SKKanGAS inh – SKKanGAS growth inhibition; S. pyogenes SKKanGAS, kanamycin growth, BacTiter-Glo, 6 h; inhibition, % at 7.5 µM; 1.3% of 300,000 active; AID 1662;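 active = mean replicate score, as percent of positive control median, at least 50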;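 also: strain carries kanamycin resistance gene driven by streptokinase promoter and grows in 40 µg/ml kanamycin; loss of luminescence reflects streptokinase promoter inhibition or plain growth inhibition; 0% = median of DMSO wells and 100% = positive control at its reference dose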
FN deposit inh – fibronectin deposition inhibition. inhibition, % at 12.6 µM. AID 743247. 0.086% of 350,000 active. AH1F fibroblasts, Alexa488-fibronectin deposition fluorescence, overnight;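 active = mean inhibition across replicates of 30% or more, regardless of how many single replicates reach that level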;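 also: positive control wells lacked labelled fibronectin entirely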
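Assay system: AH1F fibroblasts / Quantity: 10000 cells per well / Medium: DMEM plus 2% serum, read in PBS / Reagent: labelled fibronectin 24 nM / Dosing: single dose, pinned / Times: 1 h cell attachment, overnight exposure to compound and label / Signal: fluorescence, ex 485 nm, em 525 nm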
CSC inhib – cancer stem cell inhibition | cancer stem cell-like cells viability, luminescence | inhibition, % at 7.5 µM | 1.1% of 300,000 active | AID 2717; in the data active = inhibition above about 75%; tested in HMLE shEcad cells
PglD inh SP – PglD (C. jejuni) inhibition confirmation; shares compounds with PglD inh; Purified C. jejuni PglD, DTNB absorbance 412 nm; inhibition, % at 20 µM; 320 tested, under 10 active;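 active = mean inhibition across replicates of at least 20% with every single replicate also at 20% or more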;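 also: initial rate of CoA release by acetyl transfer from AcCoA to the UDP-4-amino sugar; 0% = median of neutral control wells and 100% = median of positive control wells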
The depositor's hits bear a star; x = not tested or not shown.

SMILES | PglD inh | Rtt109 Vps75 | PfHsp90 yeast 2 | SKKanGAS inh | FN deposit inh | CSC inhib | PglD inh SP
O=C(CCCCCCC(=O)NCc1ccccc1)NCc1ccccc1 | 84* | 0 | -32 | 13 | 6 | -9 | -13
O=C1COc2ccc(C(=O)c3ccccc3C(=O)NCc3ccccc3)cc2N1 | -3 | 13 | 7 | -3 | x | -6 | x
COc1ccc(CSc2nc(O)cc(=O)n2CC(C)C)cc1F | 21* | -6 | 9 | 7 | -11 | -1 | 2
Cc1c(NC(=O)c2ccc3nsnc3c2)cccc1[N+](=O)[O-] | -7 | 6 | -4 | -8 | 33* | -4 | x
O=C(Oc1coc(CSc2nnc(NC(=O)C3CC3)s2)cc1=O)c1c(F)cccc1F | 63* | 31 | 17 | -11 | 3 | 27 | 4
COc1ccc(CC(=O)NNC(=S)NC(=O)c2cccnc2)cc1 | -1 | -8 | -4 | 26 | -15 | 2 | x
COc1ccc(-n2nnnc2CNC(=O)C(=O)c2c[nH]c3ccccc23)cc1 | x | 0 | -2 | -4 | -1 | -2 | x
C[C@H]1CN([C@@H](C)CO)C(=O)c2cccc(NC(=O)C3CCOCC3)c2O[C@H]1CN(C)CC1CCCCC1 | 5 | x | x | x | -6 | x | x
CCCN1[C@@H]2c3ccc(-c4ccc(C(=O)N(C)C)cc4)c(=O)n3C[C@@H]2[C@@H](CO)[C@@H]1C(=O)NCC | -1 | x | x | x | x | x | x
CO[C@@H]1CN(C)C(=O)c2ccc(NC(=O)c3cc(C)on3)cc2OC[C@@H](C)N(C)C[C@@H]1C | -2 | x | x | x | 0 | x | x
COc1ccc(NC(=O)N(C)C[C@H]2Oc3ccc(NC(=O)Nc4ccc(F)cc4)cc3CC(=O)N([C@@H](C)CO)C[C@H]2C)cc1 | -12 | x | x | x | x | x | x
CCNC(=O)C1CC(=O)N(Cc2ccc3c(c2)OCO3)C(=Nc2ccc(OCC)cc2)S1 (stereo not drawn) | 24* | x | -8 | -2 | -3 | x | -7
COc1ccc(C2CC(c3ccccc3)=NN2C(=O)COC(=O)/C=C/c2ccc(O)c(OC)c2)cc1 (stereo not drawn) | 34* | 3 | 7 | 34 | -9 | -4 | 7
CN(C(=O)c1ccc(NC(=O)Cc2cccc(NC(=O)C3CCN(C(=O)C4CC4)CC3)c2)cc1)C1CC1 | 25* | 0 | 13 | x | -3 | x | -1
CCC(C)(C)NC(=O)Cc1ccc(C)cc1 | 48* | -8 | 26 | -6 | -2 | x | -2
O=C(CCN1CCC(c2ccccc2)C1)c1ccccc1 (stereo not drawn) | 1 | -7 | -3 | -3 | x | x | x
Cc1ccccc1-c1ccc2c(c1)O[C@@H](CN(C)Cc1ccncc1)[C@H](C)CN([C@@H](C)CO)S2(=O)=O | 0 | x | x | x | x | x | x
Cc1ccc(S(=O)(=O)N2CCN(C(=O)CSc3ncn[nH]3)CC2)c(C)c1 | x | 15 | -25 | -3 | 3 | -8 | x
O=C1C2C3c4ccccc4C(c4ccccc43)C2C(=O)N1Cc1ccco1 (stereo not drawn) | 24* | 2 | -15 | 4 | x | 9 | -5
CN1CCN(C(c2ccc(C(F)(F)F)cc2)c2ccc3cccnc3c2O)CC1 (stereo not drawn) | x | x | x | 87* | -13 | 98* | x
C[C@H](CO)N1C[C@H](C)[C@@H](CN(C)Cc2ccc(Oc3ccccc3)cc2)Oc2ccc(NS(=O)(=O)c3ccc(Cl)cc3)cc2C1=O | -1 | x | x | x | x | x | x
O=C(CCc1nc2ccccc2s1)N1CCN(S(=O)(=O)c2cccs2)CC1 | -2 | 1 | x | -1 | 0 | -10 | x
C=CCc1c(OC)ccc2c1c(S(=O)(=O)c1ccc(C)cc1)cn2COC | 22* | 5 | 23 | 0 | 6 | 0 | 1
CC(=O)N(C)C[C@H]1Oc2cc(-c3cncnc3)ccc2S(=O)(=O)N([C@@H](C)CO)C[C@@H]1C | -2 | x | x | x | 3 | x | x
O=c1oc2c(CN3CCOCC3)c(O)ccc2c2c1CCC2 | 4 | -170 | x | x | -3 | -22 | x
SMILES | PglD inh | Rtt109 Vps75 | PfHsp90 yeast 2 | SKKanGAS inh | FN deposit inh | CSC inhib | PglD inh SP
O=C(Nc1ccc2c(c1)OCO2)Nc1ccc2c(c1)OCO2 | 3 | 10 | 6 | 0 | 6 | 0 | x
CN(C)C(=O)CSc1nnc(-c2cc(-c3cccs3)nc3ccccc23)o1 | 54* | -2 | 10 | 34 | x | 40 | -8
COc1ccc(/C=C(/NC(=O)c2ccccc2)C(=O)N2CCCC2)cc1 | 58* | -2 | 2 | 4 | 0 | x | -7
Cc1cc(=O)[nH]c(SCC(=O)Nc2ccc(Br)cc2)c1C#N | 21* | 3 | 8 | 55* | -9 | 46 | 3
O=C(NCc1ccco1)C1OCCc2ccccc21 (stereo not drawn) | 25* | -6 | -14 | 0 | x | 0 | -1
C[C@H](CO)N1C[C@H](C)[C@@H](CN(C)C(=O)C2CC2)Oc2cc(-c3cncnc3)ccc2S1(=O)=O | x | x | x | x | 6 | x | x
COc1cccc(C(C)(O)c2nc(-c3ccc4ccccc4c3)cs2)c1 (stereo not drawn) | 4 | x | x | x | 16 | x | x
COC(=O)C1CSC(C(=O)OC)N1C(=O)CN1CCN(c2ccc(OC)cc2)CC1 (stereo not drawn) | 59* | -13 | 11 | 6 | -3 | -2 | 3
C[C@@H]1CCCCO[C@@H](CN(C)C(=O)Nc2cccc3ccccc23)[C@H](C)CN([C@@H](C)CO)C(=O)c2cc(NS(C)(=O)=O)ccc2O1 | -2 | x | x | x | x | x | x
CC(O)(c1cccnc1)c1nc(-c2ccc3ccccc3c2)cs1 (stereo not drawn) | 22* | x | x | x | 9 | x | -1
CC(=O)c1c(O)cc(O)cc1CC(=O)O | -3 | -6 | 4 | 2 | x | -4 | x
CC(=O)NC(CCS(C)(=O)=O)C(=O)Nc1cc(Cl)ccc1Cl (stereo not drawn) | -4 | -10 | 11 | 1 | 0 | -13 | x
CCn1cc(C(=O)NCCCN2CCCC(C)C2)c(=O)c2cc(S(=O)(=O)N3CCOCC3)ccc21 (stereo not drawn) | 24* | -15 | -9 | -2 | -6 | 2 | 8
O=C(C[C@@H]1C[C@@H]2c3cc(NC(=O)NC4CCCC4)ccc3O[C@@H]2[C@H](CO)O1)NCc1ccccc1F | -2 | x | x | x | -6 | x | x
CC/C(=C\C1CCCCC1)C(NP(=O)(c1ccccc1)c1ccccc1)c1ccccc1 (stereo not drawn) | -3 | -3 | -6 | 101* | -19 | 126* | x
Oc1cc2c(cc1CN1CCN(c3cccc(C(F)(F)F)c3)CC1)CCC2 | 55* | -1 | 1 | 13 | 8 | 38 | 1
CCC(=O)Nc1ccc2c(c1)OC[C@H](C)N(C(=O)COC)C[C@@H](C)[C@@H](OC)CN(C)C2=O | -7 | x | x | x | 8 | x | x
CC(=O)OCC1=C(C(=O)O)N2C(=O)C(NC(=O)COc3ccc(F)cc3)C2SC1 (stereo not drawn) | 3 | 19 | 6 | x | -4 | x | x
CCN=C1Sc2nc3ccc(OCC)cc3cc2CN1CCOC | 21* | 19 | -8 | -1 | 4 | 6 | -1
O=S(=O)(c1ccc(F)cc1)N1CCCC(CO)C1 (stereo not drawn) | 33* | 0 | 15 | -2 | x | 0 | -2
Cc1csc(Nc2ccccc2C(F)(F)F)n1 | x | -6 | -11 | 9 | x | -4 | x

Screening results deposited in PubChem by Broad Institute.
